SMILES strings stand for the structures.

Results on two compounds are retold here after ChEMBL document CHEMBL3407460, “Synthesis of novel thiazole-based 8,9-dihydro-7H-pyrimido[4,5-b][1,4]diazepines as potential antitumor and antifungal agents” (2015).

Assay type in all cases: functional
One assay has as its system A549. The assay can be described thus: Antitumor activity against human A549 cells after 48 hrs by Sulforhodamine B assay. The following applies: A549, 48 h; for CC50: read-out: LC50 (the source's name). In a few lines:
(§1)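 NCI 60-cell-line screen. Secondary five-dose test at 100, 10, 1.0, 0.1 and 0.01 µM with continuous drug exposure for 48 h. Cell growth was estimated by sulforhodamine B protein staining. […] LC50 was also reported.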
On the technique in general: Sulforhodamine B stains cellular protein and so reports cell mass.

For a further assay, the system named is NCI-H460. The assay can be described thus: Antitumor activity against human NCI-H460 cells after 48 hrs by Sulforhodamine B assay. The following applies: NCI-H460, 48 h. In a few lines:
as §1

A short description of assay [1]: Antitumor activity against human HCT116 cells after 48 hrs by Sulforhodamine B assay. The settings on record: HCT-116, 48 h; for CC50: read-out: LC50 (the source's name). In a few lines: as §1
Assay [2] in a line: Antitumor activity against human HCT15 cells after 48 hrs by Sulforhodamine B assay. The settings on record: HCT-15, 48 h; for CC50: read-out: LC50 (the source's name). In a few lines: as §1
The nature of assay [3]: Antitumor activity against human SF539 cells after 48 hrs by Sulforhodamine B assay. The settings on record: SF-539, 48 h; for CC50: read-out: LC50 (the source's name). In outline:
as §1

Another assay concerns SK-MEL-2. The assay can be described thus: Antitumor activity against human SK-MEL-2 cells after 48 hrs by Sulforhodamine B assay. The settings on record: SK-MEL-2, 48 h. In a few lines:
as §1

The test system of the next assay is SK-MEL-5. The assay is described as follows: Antitumor activity against human SK-MEL-5 cells after 48 hrs by Sulforhodamine B assay. The settings on record: SK-MEL-5, 48 h; for CC50: read-out: LC50 (the source's name). In a few lines: as §1
A further assay has as its system IGROV-1. The assay is described as follows: Antitumor activity against human IGROV1 cells after 48 hrs by Sulforhodamine B assay. The settings on record: IGROV-1, 48 h; for CC50: read-out: LC50 (the source's name). In outline: as §1

Regarding `Cc1ccc(C2=Nc3c(N)ncnc3NC(c3sc(Cl)nc3Cl)C2)cc1` (configuration not stated), the GI50 was found to be 5.02 µM in the assay on A549; 4.06 µM in the assay with NCI-H460; 3.7 µM in assay [1]; 3.05 µM in assay [2]; 2.69 µM in assay [3]; 2.98 µM in the assay on SK-MEL-2. Moreover, the concentration for 50% growth inhibition (GI50) in the assay on SK-MEL-5 came out at 3.69 µM; in the assay on IGROV-1 it was 7.08 µM. In addition, the CC50 in the assay on A549 was 52.5 µM; in assay [1], 37.3 µM; in assay [2], 50.1 µM; in assay [3], 33.1 µM; in the assay on SK-MEL-5, 37.3 µM; in the assay on IGROV-1, 63.2 µM. Further, the LC50 in the assay with NCI-H460 was 49.4 µM; in the assay with SK-MEL-2, 35.6 µM.
As for `Nc1ncnc2c1N=C(c1ccc3c(c1)OCO3)CC(c1sc(Cl)nc1Cl)N2` (configuration not stated), the GI50 turned out to be 6.47 µM in the assay on A549; 3.99 µM in the assay on NCI-H460; 3.42 µM in assay [1]; 1.07 µM in assay [2]; 2.22 µM in assay [3]; 5.19 µM with SK-MEL-2. For the same compound, the GI50 stood at 3.43 µM with SK-MEL-5 and 10.4 µM with IGROV-1. For the same compound, the CC50 was greater than 100 µM in the assay on A549; 44.5 µM in assay [1]; greater than 100 µM in assay [2]; 33.6 µM in assay [3]; 40.8 µM with SK-MEL-5; greater than 100 µM with IGROV-1. The LC50 in the assay on NCI-H460 is greater than 100 µM; in the assay on SK-MEL-2 it was 48.6 µM.

Broadly, the GI50 is the concentration giving 50% growth inhibition. Higher therefore signals lower sensitivity of the cells. For orientation: LC50 means the concentration lethal to half of the exposed cells or organisms. A higher LC50 goes with lower toxicity.
